Measured values taken from ChEMBL document CHEMBL5303300, “EUbOPEN Chemogenomics Library - Multiplex” (2023).
Several values for one entry are separate records, joined by “and”; a condition that tells them apart may be missing. Equal entries are not always repeated.

Experiments:
Type in all cases: toxicity, cell-based
[1] = system: HEK-293T; assay: Multiplex assay against HEK293T; conditions: human, number of replicates 2
How it was run: (§1)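 Tubulin, mitochondrial-mass and membrane-permeability phenotypes are per cents of healthy-nucleus cells. Cells were gated by CellPathfinder machine learning into Hoechst high-intensity objects or normal cells, normal cells into healthy, pyknosed or fragmented nuclei, and pyknosed cells into mitotic or apoptotic. Before that, live cells stained at seeding with Hoechst33342, BioTracker Green Microtubule Cytoskeleton Dye, MitoTracker Red and Annexin V Alexa Fluor 680 were imaged on a CQ1 microscope at 37°C and 5% CO2 after compound addition.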

[2] = system: U2OS; assay: Multiplex assay against U2OS; conditions: human, number of replicates 2; how it was run: as §1
[3] = system: Fibroblast; assay: Multiplex assay against human fibroblast; conditions: number of replicates 2; how it was run: as §1
[4] = 12 h, 1 µM, compound concentration 1 uM
[5] = 12 h, 10 µM, compound concentration 10 uM
[6] = 24 h, 1 µM, compound concentration 1 uM
[7] = 24 h, 10 µM, compound concentration 10 uM
[8] = 48 h, 1 µM, compound concentration 1 uM
[9] = 48 h, 10 µM, compound concentration 10 uM

CC(C)c1cc(-c2ccc(F)c3ccccc23)nc(N)n1
Population Apoptotic (%) [1, 4]: 45% and 56% | Population Fragmented Nuclei (%) [1, 4]: 3% | Population Healthy Nuclei (%) [1, 4]: 88% and 87% | Population Hoechst High Intensity Objects (%) [1, 4]: 5% | Population Membrane Permeable-Phenotype (%) [1, 4]: 2% | Population Mitochondria Different-Phenotype (%) [1, 4]: 15% | Population Mitotic Cells (%) [1, 4]: 54% and 43% | Population Normal (%) [1, 4]: 94% | Population Pyknosed Nuclei (%) [1, 4]: 8% and 9% | Population Tubulin-Different-Phenotype (%) [1, 4]: 54% and 59% | Total Cell Count [1, 4]: 775 and 598 | Population Apoptotic (%) [1, 5]: 62% | Population Fragmented Nuclei (%) [1, 5]: 3% and 4% | Population Healthy Nuclei (%) [1, 5]: 78% and 80% | Population Hoechst High Intensity Objects (%) [1, 5]: 7% | Population Membrane Permeable-Phenotype (%) [1, 5]: 1% and 0% | Population Mitochondria Different-Phenotype (%) [1, 5]: 25% and 20% | Population Mitotic Cells (%) [1, 5]: 37% | Population Normal (%) [1, 5]: 92% | Population Pyknosed Nuclei (%) [1, 5]: 18% and 15% | Population Tubulin-Different-Phenotype (%) [1, 5]: 66% and 60% | Total Cell Count [1, 5]: 434 and 448 | Population Apoptotic (%) [1, 6]: 49% and 36% | Population Fragmented Nuclei (%) [1, 6]: 6% and 4% | Population Healthy Nuclei (%) [1, 6]: 88% | Population Hoechst High Intensity Objects (%) [1, 6]: 7% and 9% | Population Membrane Permeable-Phenotype (%) [1, 6]: 2% and 3% | Population Mitochondria Different-Phenotype (%) [1, 6]: 4% and 5% | Population Mitotic Cells (%) [1, 6]: 50% and 63% | Population Normal (%) [1, 6]: 92% and 90% | Population Pyknosed Nuclei (%) [1, 6]: 5% and 6% | Population Tubulin-Different-Phenotype (%) [1, 6]: 34% and 35% | Total Cell Count [1, 6]: 1247 and 898 | Population Apoptotic (%) [1, 7]: 41% and 43% | Population Fragmented Nuclei (%) [1, 7]: 7% and 6% | Population Healthy Nuclei (%) [1, 7]: 84% and 82% | Population Hoechst High Intensity Objects (%) [1, 7]: 7% and 6% | Population Membrane Permeable-Phenotype (%) [1, 7]: 2% and 1% | Population Mitochondria Different-Phenotype (%) [1, 7]: 14% and 12% | Population Mitotic Cells (%) [1, 7]: 58% and 56% | Population Normal (%) [1, 7]: 92% and 93% | Population Pyknosed Nuclei (%) [1, 7]: 8% and 10% | Population Tubulin-Different-Phenotype (%) [1, 7]: 46% and 42% | Total Cell Count [1, 7]: 675 and 625 | Population Apoptotic (%) [1, 8]: 10% and 18% | Population Fragmented Nuclei (%) [1, 8]: 16% and 10% | Population Healthy Nuclei (%) [1, 8]: 81% and 85% | Population Hoechst High Intensity Objects (%) [1, 8]: 9% and 10% | Population Membrane Permeable-Phenotype (%) [1, 8]: 5% | Population Mitochondria Different-Phenotype (%) [1, 8]: 0% and 1% | Population Mitotic Cells (%) [1, 8]: 90% and 81% | Population Normal (%) [1, 8]: 90% and 89% | Population Pyknosed Nuclei (%) [1, 8]: 2% and 4% | Population Tubulin-Different-Phenotype (%) [1, 8]: 17% and 23% | Total Cell Count [1, 8]: 3182 and 1908 | Population Apoptotic (%) [1, 9]: 20% and 37% | Population Fragmented Nuclei (%) [1, 9]: 14% and 10% | Population Healthy Nuclei (%) [1, 9]: 81% and 86% | Population Hoechst High Intensity Objects (%) [1, 9]: 8% and 7% | Population Membrane Permeable-Phenotype (%) [1, 9]: 6% and 2% | Population Mitochondria Different-Phenotype (%) [1, 9]: 2% and 3% | Population Mitotic Cells (%) [1, 9]: 80% and 62% | Population Normal (%) [1, 9]: 91% and 92% | Population Pyknosed Nuclei (%) [1, 9]: 3% and 2% | Population Tubulin-Different-Phenotype (%) [1, 9]: 26% and 24% | Total Cell Count [1, 9]: 1507 and 1327 | Population Apoptotic (%) [2, 4]: 35% and 50% | Population Fragmented Nuclei (%) [2, 4]: 2% and 12% | Population Healthy Nuclei (%) [2, 4]: 88% and 81% | Population Hoechst High Intensity Objects (%) [2, 4]: 0% | Population Membrane Permeable-Phenotype (%) [2, 4]: 1% and 7% | Population Mitochondria Different-Phenotype (%) [2, 4]: 0% | Population Mitotic Cells (%) [2, 4]: 65% and 50% | Population Normal (%) [2, 4]: 100% | Population Pyknosed Nuclei (%) [2, 4]: 8% and 6% | Population Tubulin-Different-Phenotype (%) [2, 4]: 88% and 44% | Population Apoptotic (%) [2, 5]: 66% and 52% | Population Healthy Nuclei (%) [2, 5]: 52% and 84% | Population Hoechst High Intensity Objects (%) [2, 5]: 0% | Population Mitotic Cells (%) [2, 5]: 33% and 48% | Population Normal (%) [2, 5]: 100% | Population Pyknosed Nuclei (%) [2, 5]: 15% and 10% | Population Tubulin-Different-Phenotype (%) [2, 5]: 80% and 71% | Population Fragmented Nuclei (%) [2, 6]: 3% and 8% | Population Healthy Nuclei (%) [2, 6]: 86% and 82% | Population Hoechst High Intensity Objects (%) [2, 6]: 0% | Population Membrane Permeable-Phenotype (%) [2, 6]: 0% and 7% | Population Mitochondria Different-Phenotype (%) [2, 6]: 0% | Population Mitotic Cells (%) [2, 6]: 47% and 100% | Population Normal (%) [2, 6]: 100% | Population Pyknosed Nuclei (%) [2, 6]: 9% and 10% | Population Tubulin-Different-Phenotype (%) [2, 6]: 89% and 41% | Population Apoptotic (%) [2, 7]: 100% and 65% | Population Healthy Nuclei (%) [2, 7]: 58% and 86% | Population Hoechst High Intensity Objects (%) [2, 7]: 0% | Population Membrane Permeable-Phenotype (%) [2, 7]: 11% and 3% | Population Mitochondria Different-Phenotype (%) [2, 7]: 11% and 1% | Population Normal (%) [2, 7]: 100% | Population Pyknosed Nuclei (%) [2, 7]: 6% and 8% | Population Tubulin-Different-Phenotype (%) [2, 7]: 55% and 72% | Population Fragmented Nuclei (%) [2, 8]: 13% and 3% | Population Healthy Nuclei (%) [2, 8]: 83% and 90% | Population Hoechst High Intensity Objects (%) [2, 8]: 0% | Population Membrane Permeable-Phenotype (%) [2, 8]: 1% and 2% | Population Mitochondria Different-Phenotype (%) [2, 8]: 1% and 0% | Population Mitotic Cells (%) [2, 8]: 100% and 60% | Population Normal (%) [2, 8]: 100% | Population Pyknosed Nuclei (%) [2, 8]: 2% and 6% | Population Tubulin-Different-Phenotype (%) [2, 8]: 57% and 93% | Population Apoptotic (%) [2, 9]: 83% and 59% | Population Healthy Nuclei (%) [2, 9]: 62% and 90% | Population Hoechst High Intensity Objects (%) [2, 9]: 0% | Population Mitotic Cells (%) [2, 9]: 16% and 40% | Population Normal (%) [2, 9]: 100% | Population Tubulin-Different-Phenotype (%) [2, 9]: 60% and 84% | Population Apoptotic (%) [3, 4]: 33% | Population Fragmented Nuclei (%) [3, 4]: 14% and 15% | Population Healthy Nuclei (%) [3, 4]: 70% and 65% | Population Hoechst High Intensity Objects (%) [3, 4]: 1% and 0% | Population Membrane Permeable-Phenotype (%) [3, 4]: 5% and 8% | Population Mitochondria Different-Phenotype (%) [3, 4]: 0% and 3% | Population Mitotic Cells (%) [3, 4]: 66% | Population Normal (%) [3, 4]: 98% and 100% | Population Pyknosed Nuclei (%) [3, 4]: 15% and 18% | Population Tubulin-Different-Phenotype (%) [3, 4]: 16% and 14% | Total Cell Count [3, 4]: 161 and 144 | Population Apoptotic (%) [3, 5]: 38% | Population Fragmented Nuclei (%) [3, 5]: 11% and 16% | Population Healthy Nuclei (%) [3, 5]: 75% and 71% | Population Hoechst High Intensity Objects (%) [3, 5]: 0% | Population Membrane Permeable-Phenotype (%) [3, 5]: 7% | Population Mitochondria Different-Phenotype (%) [3, 5]: 0% and 2% | Population Mitotic Cells (%) [3, 5]: 61% | Population Normal (%) [3, 5]: 100% | Population Pyknosed Nuclei (%) [3, 5]: 12% | Population Tubulin-Different-Phenotype (%) [3, 5]: 12% | Total Cell Count [3, 5]: 140 and 174 | Population Apoptotic (%) [3, 6]: 47% and 40% | Population Fragmented Nuclei (%) [3, 6]: 14% and 15% | Population Healthy Nuclei (%) [3, 6]: 71% and 67% | Population Hoechst High Intensity Objects (%) [3, 6]: 0% | Population Membrane Permeable-Phenotype (%) [3, 6]: 4% and 8% | Population Mitochondria Different-Phenotype (%) [3, 6]: 0% and 1% | Population Mitotic Cells (%) [3, 6]: 52% and 60% | Population Normal (%) [3, 6]: 100% | Population Pyknosed Nuclei (%) [3, 6]: 13% and 17% | Population Tubulin-Different-Phenotype (%) [3, 6]: 17% and 12% | Total Cell Count [3, 6]: 157 and 140 | Population Apoptotic (%) [3, 7]: 75% and 46% | Population Fragmented Nuclei (%) [3, 7]: 9% and 14% | Population Healthy Nuclei (%) [3, 7]: 84% and 76% | Population Hoechst High Intensity Objects (%) [3, 7]: 0% | Population Membrane Permeable-Phenotype (%) [3, 7]: 5% and 1% | Population Mitochondria Different-Phenotype (%) [3, 7]: 0% and 3% | Population Mitotic Cells (%) [3, 7]: 25% and 53% | Population Normal (%) [3, 7]: 99% and 100% | Population Pyknosed Nuclei (%) [3, 7]: 5% and 8% | Population Tubulin-Different-Phenotype (%) [3, 7]: 11% and 8% | Total Cell Count [3, 7]: 135 and 171 | Population Apoptotic (%) [3, 8]: 65% and 57% | Population Fragmented Nuclei (%) [3, 8]: 16% and 13% | Population Healthy Nuclei (%) [3, 8]: 69% and 71% | Population Hoechst High Intensity Objects (%) [3, 8]: 0% | Population Membrane Permeable-Phenotype (%) [3, 8]: 4% and 7% | Population Mitochondria Different-Phenotype (%) [3, 8]: 0% | Population Mitotic Cells (%) [3, 8]: 34% and 42% | Population Normal (%) [3, 8]: 100% and 99% | Population Pyknosed Nuclei (%) [3, 8]: 13% and 14% | Population Tubulin-Different-Phenotype (%) [3, 8]: 14% and 7% | Total Cell Count [3, 8]: 173 and 142 | Population Apoptotic (%) [3, 9]: 100% and 54% | Population Fragmented Nuclei (%) [3, 9]: 13% and 14% | Population Healthy Nuclei (%) [3, 9]: 82% and 79% | Population Hoechst High Intensity Objects (%) [3, 9]: 0% | Population Membrane Permeable-Phenotype (%) [3, 9]: 3% and 1% | Population Mitochondria Different-Phenotype (%) [3, 9]: 0% | Population Normal (%) [3, 9]: 100% | Population Pyknosed Nuclei (%) [3, 9]: 3% and 6% | Population Tubulin-Different-Phenotype (%) [3, 9]: 7% and 5% | Total Cell Count [3, 9]: 152 and 175
